# FGF22 binding: binders of human FGF22 protein, primary screen, FGF22 synaptogenesis inhibitor project, biophysical, thermal shift, single point. Fibroblast growth factor 22 (Homo sapiens), Q9HCT0. recombinant FGF22 thermal shift, SYPRO orange fluorescence; percent of sucrose octasulfate shift, DMSO zero. activity (Tm shift, normalised), % at 9.99 µM. 1.5% of 340,000 active. AID 651658, 2012;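 active = mean Tm shift, scaled 0 neutral to 100 positive control, at about 1.3% or above, every replicate too, limit read from the data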
# Target sequence (Q9HCT0 whole entry, looked up): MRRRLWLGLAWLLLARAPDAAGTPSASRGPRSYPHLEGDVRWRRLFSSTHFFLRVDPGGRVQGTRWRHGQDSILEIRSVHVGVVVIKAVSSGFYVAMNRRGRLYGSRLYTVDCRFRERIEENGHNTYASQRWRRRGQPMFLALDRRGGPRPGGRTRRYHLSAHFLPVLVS
# Vif inh: HIV Vif self-association inhibitors, primary screen, imaging, HEK293T, single point | HEK293T cells, Vif self-association by quenched fluorescence, 24 h | inhibition, % at 7.49 µM | 0.35% of 340,000 active | AID 602346, 2012; in the data active = inhibition above about 50%, passing the limit was not always enough
# PGC1a acetyl inh: inhibitors of PGC1a acetylation signal, primary screen, cell-based, U2OS, AlphaScreen, inhibitor mode | 0.17% of 350,000 active | inhibition, % at 15.6 µM | AID 651687, 2012 | AlphaScreen anti-acetyl-lysine; with virally co-expressed GCN5 acetyltransferase;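 active = every replicate shows inhibition of at least 40%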;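 note: 0% = neutral control wells and 100% = positive control wells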
# Ecoli rRNA inh: reduced GFP signal of wild-type E. coli, primary screen, bacterial rRNA inhibitor project, GFP/RFP fluorescence, OD600, single point; E. coli WT GFP vs humanized-ribosome RFP mutants, 24 h; stronger effect = lower value; DMSO median 0, no signal -100; 1.6% of 350,000 active; GFP signal change (wild-type ribosome), % (no concentration beside the values);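 active = significant combined selectivity score with lowered wild-type GFP, culture density cut under 30%, mutant RFP and density less affected; inactive = any of these conditions unmet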
# PglD inh: C. jejuni PglD acetyltransferase inhibitors, primary screen, biochemical, DTNB colorimetric, single point; UDP-N-acetylbacillosamine N-acetyltransferase PglD (Campylobacter jejuni); 0.098% of 360,000 active; inhibition, % at 12.5 µM; purified PglD enzyme, DTNB colorimetric CoA detection; AID 602405, 2012; in the data active = inhibition above about 16%, passing the limit was not always enough
# Cneo AK release: Cryptococcus neoformans cell lysis inducers, primary screen, AK release luminescence, single concentration; C. neoformans lysis, adenylate kinase release luminescence, 4 h; normalised: neutral wells 0, clomiphene wells 100; 0.2% of 360,000 active; lysis activity, % at 15 µM;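 active = mean lysis activity across replicates of at least 80%, whatever share of replicates individually reach that level; inactive = mean lysis activity below 80%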
#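 Test system: log-phase Cryptococcus neoformans yeast cells. Input: 5 × 10^6 yeast cells/mL. Medium: fresh YPD growth medium. Doses: single dose. Incubation: static 4 h at 37 °C with compound, 1 h detection. Measured by: luminescent adenylate kinase detection reagent. Read-out: signal increase indicating cell lysis. Benchmarks: Clomiphene.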
# * hit, by the source's call; · = no result shown. Only some compounds are listed: those with a hit (about 2.9% of all), similar ones and a draw of the others.
SMILES,FGF22 binding,Vif inh,PGC1a acetyl inh,Ecoli rRNA inh,PglD inh,Cneo AK release
C[C@@H]1CN([C@@H](C)CO)S(=O)(=O)c2ccc(C3=CCCCC3)cc2O[C@@H]1CN(C)C(=O)Nc1ccc2c(c1)OCO2,0.1,·,-21.7,0.7,3.4,-2.5
Cc1nnc2ccc(-c3ccc(NS(=O)(=O)c4ccc(Cl)s4)cc3)nn12,0.1,92.8*,3.7,4.1,-0.4,0.6
Cc1onc(-c2ccccc2)c1C(=O)NNC(=S)NC(=O)c1ccc2c(c1)OCO2,0.2,30.9,-4.3,-40.5*,-2.7,0.0
COc1ccc(-c2ccc3c(c2)c(-c2cccs2)c(-c2cc(OC)cc(OC)c2)n3C)cc1,-0.1,-0.1,·,-4.1,-5.9,-1.3
O=C(C[C@@H]1CC[C@@H]2[C@H](COC[C@H](O)CN2C(=O)Cc2ccccc2)O1)NC1CCCC1,0.6,·,-3.6,4.1,0.7,-3.6
Cc1ccc(S(=O)(=O)Nc2ccc3c(c2)CC(=O)N([C@H](C)CO)C[C@@H](C)[C@H](CN(C)Cc2ccc(C(=O)O)cc2)O3)cc1,·,·,20.1,0.4,·,·
CC=Cc1ccc2n(c1=O)C[C@H]1[C@H](CO)[C@@H](C(=O)N3CCc4ccccc4C3)N(C(=O)CC)[C@@H]21 (mixture of isomers),0.0,·,·,2.3,1.1,2.7
COc1cccc(-c2ccc([C@@H]3[C@H](CO)N4C(=O)CN(C(=O)C5CCCC5)C[C@@H]34)cc2)c1,·,·,0.0,-0.5,·,·
Cc1csc(Nc2ccccc2)[n+]1-c1ccccc1,42.9*,-11.9,·,-13.0,·,·
N#Cc1c(NC(=O)c2cccc(S(=O)(=O)Nc3ccc(C(=O)O)cc3)c2)sc2c1CCCC2,·,8.0,-3.6,-24.2*,·,·
CCOc1ccc(C(CC(=O)O)NC(=O)c2sc3ccccc3c2Cl)cc1 (stereo not drawn),42.8,4.2,·,-15.2,·,·
CCCn1nnnc1NCc1ccccc1OCc1ccc(F)cc1,·,12.8,1.2,·,-2.5,-0.9
CCOC(=O)c1cccc(S(=O)(=O)N(CCO)Cc2cc3cc(OC)ccc3[nH]c2=O)c1,0.0,-1.1,4.9,-17.9*,-4.4,11.5
O=C(Nc1ccccc1)N1C[C@@H]2[C@H](c3ccccc31)[C@@H](CO)N2C(=O)c1ccncc1,0.8,·,5.3,4.5,-0.9,-3.0
O=C(Nc1ccc(NC(=O)c2cccs2)cn1)c1ccccc1,43.2*,-2.0,·,·,·,·
O=S(=O)(N/N=C1/CC(c2ccccc2)Oc2ccccc21)c1ccccc1 (stereo not drawn),-0.4,-2.0,·,-12.5*,·,·
CCn1c(C)csc1=NC(=O)c1ccccc1,·,-2.4,1.6,·,8.4,15.5
Cc1cc([N+](=O)[O-])ccc1N1C(=O)c2ccc(C(=O)Nc3ccccc3C(=O)O)cc2C1=O,1.6*,-15.9,·,13.9,-1.4,-1.6
CCNC(=S)NCc1ccc(Cl)cc1,·,27.0,-6.4,3.0,-5.6,14.3
CS(=O)(=O)N1CC(=O)N2[C@@H](CO)[C@H](c3ccc(C#CCc4ccccc4)cc3)[C@@H]2C1,0.6,·,-1.3,0.3,·,·
CC(=O)CC1c2cc(F)ccc2C=C(c2ccsc2)N1c1ccc(C#CC2(O)CCCCC2)cc1 (stereo not drawn),-0.2,·,·,-13.5,·,·
Cn1nc(C(F)(F)F)c(-c2cccc(C(F)(F)F)c2)c1NC(=O)Nc1ccc(F)cc1,0.2,-9.2,-27.8,-28.0*,0.3,5.2
COc1cccc(C(=O)NCCSCc2c(F)cccc2Cl)c1,-0.2,-2.5,-12.7,-37.2,-2.4,0.7
CC(=O)/C(=N/Nc1ccccc1[N+](=O)[O-])N1CCCc2ccccc21,0.1,1.3,-8.0,-28.1*,-4.0,3.1
CC(C)NC(=O)C(=O)Nc1ccc2c(c1)N(S(=O)(=O)c1cccs1)CCC2,0.2,-4.8,·,-18.2*,3.9,2.0
SMILES,FGF22 binding,Vif inh,PGC1a acetyl inh,Ecoli rRNA inh,PglD inh,Cneo AK release
O=C1c2ccccc2C(c2nnnn2Cc2ccccc2)N1CCOc1ccccc1 (stereo not drawn),0.3,·,·,-17.4,·,·
CCCN(C)C[C@H]1Oc2ncc(-c3ccccc3F)cc2C(=O)N([C@@H](C)CO)C[C@@H]1C,0.5,·,-7.1,0.8,1.0,45.8
CC1SC(=NC(=O)c2ccncc2)NC1=O (stereo not drawn),44.5*,7.3,·,11.6,·,·
CC(=O)N(C[C@H]1N[C@H](CO)[C@@H]1c1ccc(-c2cccc(F)c2)cc1)C1CCCC1,·,·,·,0.0,·,·
CC(C)NC(=O)N(C)C[C@@H]1OCCCC[C@H](C)Oc2ccc(NS(=O)(=O)c3ccc(Cl)cc3)cc2C(=O)N([C@@H](C)CO)C[C@@H]1C,0.1,·,1.6,-4.0,6.9,-4.7
CCOc1c2ccc(C(=O)N[C@H](C)C3CCCCC3)cc2nn1CCOC,44.2*,7.7,12.4,0.1,-3.6,-0.1
Cc1ccc(-c2ccc(S(=O)(=O)N3CCN(C)CC3)cc2)cc1,·,7.1,-8.7,·,4.4,-0.9
COc1ccccc1CCNC(=O)c1cccc(NC(=O)CC2SC(N3CCCCC3)=NC2=O)c1 (stereo not drawn),-0.2,-24.7,·,-21.1*,-1.4,-0.2
C[C@H]1CN([C@@H](C)CO)C(=O)Cc2cc(NS(=O)(=O)c3cn(C)cn3)ccc2O[C@@H]1CN(C)C(=O)Nc1ccccc1,0.1,·,-4.5,1.1,1.8,-4.1
Cc1[nH]c2ccccc2c1C1(O)C(=O)N(C(C)C)c2ccccc21 (stereo not drawn),·,57.1*,21.1,·,1.1,1.7
Cc1noc(C)c1NC(=O)N(C)C[C@@H]1Oc2ccc(NS(=O)(=O)c3ccccc3)cc2C(=O)N([C@@H](C)CO)C[C@H]1C,-0.2,·,5.9,-0.4,1.0,2.2
O=C(/C=C/c1ccccc1)Oc1ccccc1C(=S)N1CCOCC1,43.2*,2.4,·,-14.8,·,·
CN1C(=O)c2cc(NC(=O)Nc3ccccc3F)ccc2OC[C@@H]2O[C@@H](CC(=O)NCCc3ccncc3)CC[C@H]21,·,·,-0.5,4.6,·,·
NCCOc1ccccc1-c1ccccc1,·,50.4*,-3.6,·,0.6,2.3
